Data set [1] concerns Acinetobacter baumannii. Put plainly: Antibacterial activity against Acinetobacter baumannii 2018-006 assessed as bacterial growth inhibition by broth microdilution assay. In kind it is functional. Put shortly:
(§1)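 Broth microdilution MIC. Strains grown overnight on blood agar at 37 °C, colonies suspended in TSB and grown to OD600 0.5. Compounds dissolved in DMSO (6.4 mg mL−1 stock), diluted serially in CAMHB (12.5 μg mL−1 Mg2+, 20 μg mL−1 Ca2+) on polypropylene plates. Final inoculum 10^6 CFU mL−1, 37 °C under gas-permeable membrane. MIC is the lowest concentration with no visible growth, consistent across at least triplicate experiments.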
In general terms: In broth dilution the organism is exposed to a series of concentrations in liquid medium.

Data set [2] concerns Pseudomonas aeruginosa. Put plainly: Antibacterial activity against Pseudomonas aeruginosa ATCC 27853 assessed as bacterial growth inhibition by broth microdilution assay. In kind it is functional. Put shortly:
(§2)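 Broth microdilution. Bacteria from glycerol stocks were grown overnight on blood agar at 37 °C, then colonies were suspended in TSB and grown to OD600 0.5. Compounds were dissolved in DMSO at 6.4 mg mL−1 (stock) and serially diluted in CAMHB (Mg2+ 12.5, Ca2+ 20 μg mL−1) in polypropylene plates. Inoculum was 10^6 CFU mL−1 final, incubated at 37 °C. MIC = lowest concentration without visible growth; values consistent across at least triplicate experiments.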

Data set [3] concerns Acinetobacter baumannii. Put plainly: Antibacterial activity against Acinetobacter baumannii ATCC 17978 assessed as bacterial growth inhibition by broth microdilution assay. Format: functional. Put shortly: as §1
In data set [4] the test system is Acinetobacter baumannii. Description: Antibacterial activity against multidrug-resistant Acinetobacter baumannii assessed as bacterial growth inhibition by broth microdilution assay. Format: functional. Put shortly: as §1
The test system of data set [5] is Pseudomonas aeruginosa. Put plainly: Antibacterial activity against Pseudomonas aeruginosa NRZ 03961 assessed as bacterial growth inhibition by broth microdilution assay. In kind it is functional. Put shortly:
as §2

In data set [6] the test system is Klebsiella pneumoniae. Description: Antibacterial activity against Klebsiella pneumoniae NCTC 13443 assessed as bacterial growth inhibition by broth microdilution assay. Format: functional. Put shortly:
as §2

The subject of data set [7] is Escherichia coli. Put plainly: Antibacterial activity against Escherichia coli 1313 assessed as bacterial growth inhibition by broth microdilution assay. Format: functional. Put shortly:
as §2

In data set [8] the test system is Escherichia coli. Description: Antibacterial activity against Escherichia coli ATCC 25922 assessed as bacterial growth inhibition by broth microdilution assay. Format: functional. Put shortly:
as §2

In data set [9] the test system is Klebsiella pneumoniae. Put plainly: Antibacterial activity against Klebsiella pneumoniae ATCC 13883 assessed as bacterial growth inhibition by broth microdilution assay. Format: functional. Put shortly:
as §2

Data set [10] deals with Escherichia coli. Description: Antibacterial activity against multidrug-resistant Escherichia coli NCTC 13846 assessed as bacterial growth inhibition by broth microdilution assay. In kind it is functional. Put shortly: as §1
Data set [11] deals with Pseudomonas aeruginosa. Description: Antibacterial activity against Pseudomonas aeruginosa NRZ 08418 assessed as bacterial growth inhibition by broth microdilution assay. Format: functional. Put shortly: as §2
Data set [12] concerns Acinetobacter baumannii. Description: Antibacterial activity against Acinetobacter baumannii ATCC 19606 assessed as bacterial growth inhibition by broth microdilution assay. Format: functional. Put shortly:
as §1

The test system of data set [13] is Klebsiella pneumoniae. Description: Antibacterial activity against Klebsiella pneumoniae JS-123 assessed as bacterial growth inhibition by broth microdilution assay. In kind it is functional. Put shortly: as §2
Data set [14] in a line: Cytotoxicity against human ciPTEC cells assessed as reduction in cell viability at 250 uM incubated for 24 hrs by PrestoBlue reagent based fluorescence assay. Format: toxicity. Put shortly:
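Differentiated ciPTEC-14.4 (conditionally immortalized) cells were washed with HBSS and then exposed to 250 μM compound in serum-free supplemented DMEM/F-12 for 24 h at 37 °C. After an HBSS wash, cells were incubated with 10% PrestoBlue in HBSS at 37 °C in the dark. Fluorescence was read at ex 530/em 590 nm, background-corrected, and expressed relative to medium-only cells; triplicates.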

As a reminder, the MIC is the smallest concentration in the dilution series that meets the test's criterion for growth inhibition.

Values after ≈ are worked out from the molar mass of the structure shown. Bounds are passed on as bounds.

Regarding `CC(C)C[C@@H]1NC(=O)[C@@H](Cc2ccccc2)NC(=O)[C@H](CCN)NC(=O)[C@@H](NC(=O)[C@@H](CCN)NC(=O)[C@@H](NC(=O)[C@H](N)CSSCc2cccc(Cl)c2)[C@@H](C)O)CCNC(=O)[C@H]([C@@H](C)O)NC(=O)[C@H](CCN)NC(=O)[C@H](CCN)NC1=O`, the MIC worked out at 0.5 µg/mL (≈ 0.409 µM) in [1]; 2 µg/mL (≈ 1.64 µM) in data set [2]; 1 µg/mL (≈ 0.818 µM) in [3]; 1 µg/mL (≈ 0.818 µM) in [4]; 2 µg/mL (≈ 1.64 µM) in [5]; 0.5 µg/mL (≈ 0.409 µM) in [6]. In addition, the minimal inhibitory concentration (MIC) in [7] was determined as 0.5 µg/mL (≈ 0.409 µM); in data set [8] it was 2 µg/mL (≈ 1.64 µM); in data set [9], 1 µg/mL (≈ 0.818 µM); in [10], 4 µg/mL (≈ 3.27 µM); in data set [11], 2 µg/mL (≈ 1.64 µM); in data set [12] it was 0.5 µg/mL (≈ 0.409 µM). In addition, the minimal inhibitory concentration (MIC) in [13] turned out to be 0.5 µg/mL (≈ 0.409 µM).

`CC(C)CCSSC[C@@H](N)C(=O)N[C@H](C(=O)N[C@@H](CCN)C(=O)N[C@H]1CCNC(=O)[C@H]([C@@H](C)O)NC(=O)[C@H](CCN)NC(=O)[C@H](CCN)NC(=O)[C@H](CC(C)C)NC(=O)[C@@H](Cc2ccccc2)NC(=O)[C@H](CCN)NC1=O)[C@@H](C)O`: the minimal inhibitory concentration (MIC) worked out at 0.5 µg/mL (≈ 0.428 µM) in data set [1]; 1 µg/mL (≈ 0.856 µM) in [2]; 1 µg/mL (≈ 0.856 µM) in data set [3]; 1 µg/mL (≈ 0.856 µM) in data set [4]; 2 µg/mL (≈ 1.71 µM) in [5]; 0.5 µg/mL (≈ 0.428 µM) in data set [6]. For the same compound, the minimal inhibitory concentration (MIC) is not above 0.125 µg/mL in data set [7]; 1 µg/mL (≈ 0.856 µM) in [8]; 0.5 µg/mL (≈ 0.428 µM) in data set [9]; 8 µg/mL (≈ 6.85 µM) in [10]; 1 µg/mL (≈ 0.856 µM) in [11]; 0.5 µg/mL (≈ 0.428 µM) in data set [12]. Moreover, the MIC in data set [13] amounted to 0.25 µg/mL (≈ 0.214 µM). Besides, the Activity in [14] is listed as more than 50%.

In the case of `CC(C)C[C@@H]1NC(=O)[C@@H](Cc2ccccc2)NC(=O)[C@H](CCN)NC(=O)[C@@H](NC(=O)CNC(=O)[C@@H](NC(=O)[C@H](N)CSSCCC2CCCCC2)[C@@H](C)O)CCNC(=O)[C@H]([C@@H](C)O)NC(=O)[C@H](CCN)NC(=O)[C@H](CCN)NC1=O`, the minimum inhibitory concentration (MIC) in data set [1] is 0.5 µg/mL (≈ 0.429 µM); in data set [2], 2 µg/mL (≈ 1.72 µM); in [3], 0.5 µg/mL (≈ 0.429 µM); in [4], 1 µg/mL (≈ 0.858 µM); in [5], 4 µg/mL (≈ 3.43 µM); in [6], 1 µg/mL (≈ 0.858 µM). Moreover, the MIC in data set [7] was 0.5 µg/mL (≈ 0.429 µM); in data set [8], 2 µg/mL (≈ 1.72 µM); in data set [9], 1 µg/mL (≈ 0.858 µM); in data set [10] it was 8 µg/mL (≈ 6.86 µM); in data set [11], 2 µg/mL (≈ 1.72 µM); in [12], 0.5 µg/mL (≈ 0.429 µM). Further, in data set [13], the MIC was 0.5 µg/mL (≈ 0.429 µM).

In the case of `CC(C)C[C@@H]1NC(=O)[C@@H](Cc2ccccc2)NC(=O)[C@H](CCN)NC(=O)[C@@H](NC(=O)[C@H](CN)NC(=O)[C@@H](NC(=O)[C@H](N)CSSCc2cccc(Cl)c2)[C@@H](C)O)CCNC(=O)[C@H]([C@@H](C)O)NC(=O)[C@H](CCN)NC(=O)[C@H](CCN)NC1=O`, the MIC in data set [1] is 2 µg/mL (≈ 1.65 µM); in data set [2], 4 µg/mL (≈ 3.31 µM); in [3] it was not above 0.25 µg/mL; in [4], 8 µg/mL (≈ 6.62 µM); in data set [5] it was 2 µg/mL (≈ 1.65 µM); in data set [6], 2 µg/mL (≈ 1.65 µM). Besides, the MIC is not above 0.125 µg/mL in data set [7]; 2 µg/mL (≈ 1.65 µM) in [8]; 0.5 µg/mL (≈ 0.414 µM) in data set [9]; 2 µg/mL (≈ 1.65 µM) in data set [10]; 2 µg/mL (≈ 1.65 µM) in data set [11]; 0.5 µg/mL (≈ 0.414 µM) in data set [12]. Moreover, the MIC in data set [13] was found to be 0.5 µg/mL (≈ 0.414 µM).

The values above are taken from ChEMBL document CHEMBL5356951, “Semisynthetic polymyxins with potent antibacterial activity and reduced kidney cell toxicity” (RSC Med Chem, 2023).
